# Several values for one entry are separate records, joined by “and”; a condition that tells them apart may be missing. Equal entries are not always repeated.
# Tests used:
# Type in all cases: toxicity, cell-based
# [1] = tested on: Fibroblast; assay: Multiplex assay against human fibroblast; conditions: number of replicates 2
# Outline: (§1)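 Imaging took place on a CQ1 microscope at 37°C and 5% CO2 once compound had been added to live cells stained at seeding with Hoechst33342, BioTracker Green Microtubule Cytoskeleton Dye, MitoTracker Red and Annexin V Alexa Fluor 680. CellPathfinder machine-learning gating classed cells as Hoechst high-intensity objects or normal cells, classed normal cells as having healthy, pyknosed or fragmented nuclei, and classed pyknosed cells as mitotic or apoptotic. Tubulin, mitochondrial-mass and membrane-permeability phenotypes are per cents of the healthy-nucleus cells.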
# [2] = tested on: HEK-293T; assay: Multiplex assay against HEK293T; conditions: human, number of replicates 2; outline: as §1
# [3] = tested on: U2OS; assay: Multiplex assay against U2OS; conditions: human, number of replicates 2; outline: as §1
# [4] = 12 h, 1 µM, compound concentration 1 uM
# [5] = 12 h, 10 µM, compound concentration 10 uM
# [6] = 24 h, 1 µM, compound concentration 1 uM
# [7] = 24 h, 10 µM, compound concentration 10 uM
# [8] = 48 h, 1 µM, compound concentration 1 uM
# [9] = 48 h, 10 µM, compound concentration 10 uM
smiles,measurement,setting,value
CN(C)CCCN1c2ccccc2Sc2ccc(Cl)cc21.Cl [CHLORPROMAZINE HYDROCHLORIDE],Population Apoptotic (%),[1]; [4],40% and 38%
same,Population Fragmented Nuclei (%),[1]; [4],16% and 14%
same,Population Healthy Nuclei (%),[1]; [4],51% and 64%
same,Population Hoechst High Intensity Objects (%),[1]; [4],0%
same,Population Membrane Permeable-Phenotype (%),[1]; [4],7% and 5%
same,Population Mitochondria Different-Phenotype (%),[1]; [4],1% and 2%
same,Population Mitotic Cells (%),[1]; [4],59% and 61%
same,Population Normal (%),[1]; [4],100%
same,Population Pyknosed Nuclei (%),[1]; [4],32% and 21%
same,Population Tubulin-Different-Phenotype (%),[1]; [4],14% and 13%
same,Total Cell Count,[1]; [4],190 and 200
same,Population Apoptotic (%),[1]; [5],52% and 41%
same,Population Fragmented Nuclei (%),[1]; [5],15% and 22%
same,Population Healthy Nuclei (%),[1]; [5],65% and 62%
same,Population Hoechst High Intensity Objects (%),[1]; [5],0%
same,Population Membrane Permeable-Phenotype (%),[1]; [5],5% and 1%
same,Population Mitochondria Different-Phenotype (%),[1]; [5],5% and 9%
same,Population Mitotic Cells (%),[1]; [5],47% and 58%
same,Population Normal (%),[1]; [5],99% and 100%
same,Population Pyknosed Nuclei (%),[1]; [5],19% and 14%
same,Population Tubulin-Different-Phenotype (%),[1]; [5],45% and 36%
same,Total Cell Count,[1]; [5],187 and 323
same,Population Apoptotic (%),[1]; [6],64% and 46%
same,Population Fragmented Nuclei (%),[1]; [6],15% and 17%
same,Population Healthy Nuclei (%),[1]; [6],58% and 66%
same,Population Hoechst High Intensity Objects (%),[1]; [6],0%
same,Population Membrane Permeable-Phenotype (%),[1]; [6],13% and 6%
same,Population Mitochondria Different-Phenotype (%),[1]; [6],1% and 3%
same,Population Mitotic Cells (%),[1]; [6],35% and 53%
same,Population Normal (%),[1]; [6],100%
same,Population Pyknosed Nuclei (%),[1]; [6],25% and 16%
same,Population Tubulin-Different-Phenotype (%),[1]; [6],23% and 12%
same,Total Cell Count,[1]; [6],206 and 196
same,Population Apoptotic (%),[1]; [7],80% and 58%
same,Population Fragmented Nuclei (%),[1]; [7],15% and 24%
same,Population Healthy Nuclei (%),[1]; [7],72% and 65%
same,Population Hoechst High Intensity Objects (%),[1]; [7],1%
same,Population Membrane Permeable-Phenotype (%),[1]; [7],2% and 1%
same,Population Mitochondria Different-Phenotype (%),[1]; [7],16% and 15%
same,Population Mitotic Cells (%),[1]; [7],19% and 41%
same,Population Normal (%),[1]; [7],98%
same,Population Pyknosed Nuclei (%),[1]; [7],11% and 10%
same,Population Tubulin-Different-Phenotype (%),[1]; [7],49% and 42%
same,Total Cell Count,[1]; [7],187 and 299
same,Population Apoptotic (%),[1]; [8],82% and 60%
same,Population Fragmented Nuclei (%),[1]; [8],19% and 15%
same,Population Healthy Nuclei (%),[1]; [8],60% and 71%
same,Population Hoechst High Intensity Objects (%),[1]; [8],0%
same,Population Membrane Permeable-Phenotype (%),[1]; [8],7% and 4%
same,Population Mitochondria Different-Phenotype (%),[1]; [8],4% and 1%
same,Population Mitotic Cells (%),[1]; [8],17% and 39%
same,Population Normal (%),[1]; [8],99%
same,Population Pyknosed Nuclei (%),[1]; [8],20% and 12%
same,Total Cell Count,[1]; [8],195 and 226
same,Population Apoptotic (%),[1]; [9],73% and 90%
same,Population Fragmented Nuclei (%),[1]; [9],23% and 32%
same,Population Healthy Nuclei (%),[1]; [9],67% and 57%
same,Population Hoechst High Intensity Objects (%),[1]; [9],1% and 0%
same,Population Membrane Permeable-Phenotype (%),[1]; [9],2%
same,Population Mitochondria Different-Phenotype (%),[1]; [9],5% and 7%
same,Population Mitotic Cells (%),[1]; [9],26% and 9%
same,Population Normal (%),[1]; [9],99%
same,Population Pyknosed Nuclei (%),[1]; [9],9%
same,Population Tubulin-Different-Phenotype (%),[1]; [9],33% and 34%
same,Total Cell Count,[1]; [9],201 and 323
same,Population Apoptotic (%),[2]; [4],54% and 40%
same,Population Fragmented Nuclei (%),[2]; [4],3% and 4%
same,Population Healthy Nuclei (%),[2]; [4],81% and 82%
same,Population Hoechst High Intensity Objects (%),[2]; [4],13% and 8%
same,Population Membrane Permeable-Phenotype (%),[2]; [4],1% and 2%
same,Population Mitochondria Different-Phenotype (%),[2]; [4],25% and 15%
same,Population Mitotic Cells (%),[2]; [4],45% and 59%
same,Population Normal (%),[2]; [4],86% and 91%
same,Population Pyknosed Nuclei (%),[2]; [4],14% and 12%
same,Population Tubulin-Different-Phenotype (%),[2]; [4],53% and 48%
same,Total Cell Count,[2]; [4],443 and 595
same,Population Apoptotic (%),[2]; [5],55%
same,Population Fragmented Nuclei (%),[2]; [5],1% and 2%
same,Population Healthy Nuclei (%),[2]; [5],80% and 78%
same,Population Hoechst High Intensity Objects (%),[2]; [5],9% and 6%
same,Population Membrane Permeable-Phenotype (%),[2]; [5],2%
same,Population Mitochondria Different-Phenotype (%),[2]; [5],40% and 53%
same,Population Mitotic Cells (%),[2]; [5],44%
same,Population Normal (%),[2]; [5],90% and 93%
same,Population Pyknosed Nuclei (%),[2]; [5],17% and 19%
same,Population Tubulin-Different-Phenotype (%),[2]; [5],83% and 88%
same,Total Cell Count,[2]; [5],580 and 531
same,Population Apoptotic (%),[2]; [6],57% and 47%
same,Population Fragmented Nuclei (%),[2]; [6],7% and 5%
same,Population Healthy Nuclei (%),[2]; [6],80% and 88%
same,Population Hoechst High Intensity Objects (%),[2]; [6],5% and 7%
same,Population Membrane Permeable-Phenotype (%),[2]; [6],1%
same,Population Mitochondria Different-Phenotype (%),[2]; [6],12% and 4%
same,Population Mitotic Cells (%),[2]; [6],42% and 52%
same,Population Normal (%),[2]; [6],94% and 92%
same,Population Pyknosed Nuclei (%),[2]; [6],11% and 6%
same,Population Tubulin-Different-Phenotype (%),[2]; [6],36% and 29%
same,Total Cell Count,[2]; [6],621 and 951
same,Population Apoptotic (%),[2]; [7],67% and 63%
same,Population Fragmented Nuclei (%),[2]; [7],4%
same,Population Healthy Nuclei (%),[2]; [7],81% and 82%
same,Population Hoechst High Intensity Objects (%),[2]; [7],6% and 9%
same,Population Membrane Permeable-Phenotype (%),[2]; [7],1%
same,Population Mitochondria Different-Phenotype (%),[2]; [7],46% and 48%
same,Population Mitotic Cells (%),[2]; [7],32% and 36%
same,Population Normal (%),[2]; [7],93% and 90%
same,Population Pyknosed Nuclei (%),[2]; [7],14% and 13%
same,Population Tubulin-Different-Phenotype (%),[2]; [7],86% and 82%
same,Total Cell Count,[2]; [7],619 and 581
same,Population Apoptotic (%),[2]; [8],31% and 16%
same,Population Fragmented Nuclei (%),[2]; [8],9% and 8%
same,Population Healthy Nuclei (%),[2]; [8],85% and 87%
same,Population Hoechst High Intensity Objects (%),[2]; [8],8% and 10%
same,Population Membrane Permeable-Phenotype (%),[2]; [8],5% and 3%
same,Population Mitochondria Different-Phenotype (%),[2]; [8],1% and 0%
same,Population Mitotic Cells (%),[2]; [8],68% and 83%
same,Population Normal (%),[2]; [8],91% and 89%
same,Population Pyknosed Nuclei (%),[2]; [8],5% and 3%
same,Population Tubulin-Different-Phenotype (%),[2]; [8],14% and 11%
same,Total Cell Count,[2]; [8],1435 and 2116
same,Population Apoptotic (%),[2]; [9],44% and 58%
same,Population Fragmented Nuclei (%),[2]; [9],5% and 6%
same,Population Healthy Nuclei (%),[2]; [9],86% and 85%
same,Population Hoechst High Intensity Objects (%),[2]; [9],9% and 10%
same,Population Membrane Permeable-Phenotype (%),[2]; [9],4% and 6%
same,Population Mitochondria Different-Phenotype (%),[2]; [9],8% and 12%
same,Population Mitotic Cells (%),[2]; [9],55% and 41%
same,Population Normal (%),[2]; [9],90% and 89%
same,Population Pyknosed Nuclei (%),[2]; [9],8%
same,Population Tubulin-Different-Phenotype (%),[2]; [9],64% and 60%
same,Total Cell Count,[2]; [9],952 and 839
same,Population Healthy Nuclei (%),[3]; [4],42% and 81%
same,Population Hoechst High Intensity Objects (%),[3]; [4],0%
same,Population Membrane Permeable-Phenotype (%),[3]; [4],0% and 1%
same,Population Mitochondria Different-Phenotype (%),[3]; [4],0% and 2%
same,Population Normal (%),[3]; [4],100%
same,Population Pyknosed Nuclei (%),[3]; [4],7% and 15%
same,Population Tubulin-Different-Phenotype (%),[3]; [4],100% and 81%
same,Population Healthy Nuclei (%),[3]; [5],49% and 77%
same,Population Hoechst High Intensity Objects (%),[3]; [5],0% and 1%
same,Population Membrane Permeable-Phenotype (%),[3]; [5],6% and 3%
same,Population Mitotic Cells (%),[3]; [5],80% and 36%
same,Population Normal (%),[3]; [5],100% and 98%
same,Population Pyknosed Nuclei (%),[3]; [5],8% and 17%
same,Population Tubulin-Different-Phenotype (%),[3]; [5],36% and 42%
same,Population Healthy Nuclei (%),[3]; [6],53% and 88%
same,Population Hoechst High Intensity Objects (%),[3]; [6],0%
same,Population Membrane Permeable-Phenotype (%),[3]; [6],0% and 2%
same,Population Mitochondria Different-Phenotype (%),[3]; [6],0% and 1%
same,Population Mitotic Cells (%),[3]; [6],0% and 24%
same,Population Normal (%),[3]; [6],100%
same,Population Pyknosed Nuclei (%),[3]; [6],0% and 9%
same,Population Tubulin-Different-Phenotype (%),[3]; [6],87% and 85%
same,Population Apoptotic (%),[3]; [7],63% and 64%
same,Population Healthy Nuclei (%),[3]; [7],39% and 73%
same,Population Hoechst High Intensity Objects (%),[3]; [7],0%
same,Population Membrane Permeable-Phenotype (%),[3]; [7],3%
same,Population Mitochondria Different-Phenotype (%),[3]; [7],12% and 19%
same,Population Mitotic Cells (%),[3]; [7],36% and 35%
same,Population Normal (%),[3]; [7],100% and 99%
same,Population Pyknosed Nuclei (%),[3]; [7],14% and 20%
same,Population Tubulin-Different-Phenotype (%),[3]; [7],32% and 51%
same,Population Healthy Nuclei (%),[3]; [8],55% and 88%
same,Population Hoechst High Intensity Objects (%),[3]; [8],0%
same,Population Normal (%),[3]; [8],100%
same,Population Pyknosed Nuclei (%),[3]; [8],3% and 7%
same,Population Tubulin-Different-Phenotype (%),[3]; [8],100% and 88%
same,Population Apoptotic (%),[3]; [9],92% and 74%
same,Population Healthy Nuclei (%),[3]; [9],34% and 66%
same,Population Hoechst High Intensity Objects (%),[3]; [9],0%
same,Population Membrane Permeable-Phenotype (%),[3]; [9],7% and 4%
same,Population Mitochondria Different-Phenotype (%),[3]; [9],7%
same,Population Normal (%),[3]; [9],100% and 99%
same,Population Pyknosed Nuclei (%),[3]; [9],16% and 24%
same,Population Tubulin-Different-Phenotype (%),[3]; [9],51% and 55%
